According to ChEMBL document CHEMBL1151715, “Novel D-xylose derivatives stimulate muscle glucose uptake by activating AMP-activated protein kinase alpha” (J Med Chem, 2008):
Values belong to the compound of their own block, whether it stands above or below them. Activity calls are given as the source filed them. No cut-off for these calls is given here.

Legend:
[1] = Cytotoxicity against rat L6 cells by MTT assay; type: cell-based
In short: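 MTT assay on L6 myotubes after the treatment incubations: MTT at 2 mg/mL in αMEM for 30 min at 37 °C, formazan dissolved in DMSO, absorbance read at 570 nm.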

[2] = test system: L6; test: Effect on [3H]2-deoxy-D-glucose uptake in rat L6 cells at 250 uM relative to control; type: functional
In short: (§1)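 L6 myotubes were held in αMEM with 2% FCS and 23.0 mM D-glucose for 24 h. They were then treated with increasing concentrations in medium with 10% FCS and 23.0 mM D-glucose for 7 or 18 h; vehicle controls ran 18 h. After washing, uptake was measured with 0.1 mM dGlc plus 1.3 µCi/mL [3H]dGlc in PBS pH 7.4 for 5 min at room temperature. Ice-cold PBS stop, SDS lysis, scintillation counting; basal rate set to 100%.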

[3] = test system: L6; test: Increase in GLUT1myc abundance in rat L6 cell membrane at 150 uM after 7 hrs; type: functional, cell-based
In short: (§2)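 Myc-tagged GLUT1 or GLUT4 L6 myotubes were preconditioned at 5.5 or 23.0 mM glucose for 24 h, then treated in 10% FCS medium for 7 h (18 h for the 5 µM agent). Insulin was 200 nM for 30 min. Intact cells were labeled with rabbit anti-myc (1:200), fixed in 3% formaldehyde, and given HRP anti-rabbit IgG (1:2000). OPD colour was read at 492 nm.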

[4] = test system: L6; test: Effect on [3H]2-deoxy-D-glucose uptake in rat L6 cells at 5 uM relative to control; type: functional, cell-based; conditions: TDE = time-dependent effect; in short: as §1
[5] = test system: L6; test: Increase in GLUT1myc abundance in rat L6 cell membrane at 50 uM after 7 hrs; type: functional, cell-based; in short: as §2
[6] = test system: L6; test: Inhibition of [3H]2-deoxy-D-glucose uptake in rat L6 cells at 50 uM in presence of 100 nM wortmannin; type: functional, cell-based
In short: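 L6 myotubes at 23 mM D-glucose received 100 nM wortmannin 30 min before the agents. Treatment ran in 10% FCS medium for 7 h (18 h for the 5 µM agent). A 5-min [3H]dGlc uptake (0.1 mM dGlc, 1.3 µCi/mL) in PBS at room temperature followed, with the vehicle basal rate set to 100%.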

[7] = test system: L6; test: Increase in GLUT4myc abundance in rat L6 cell membrane at 50 uM after 7 hrs; type: functional, cell-based; in short: as §2
[8] = test system: L6; test: Increase in GLUT1myc abundance in rat L6 cell membrane at 20 mM after 7 hrs; type: functional, cell-based; conditions: 50 uM, in the assay text read “at 50 uM” for “at 20 mM”; in short: as §2
[9] = test system: L6; test: Increase in GLUT1myc abundance in rat L6 cell membrane at 5 µM after 18 hrs; type: functional, cell-based; in short: as §2
[10] = species: Homo sapiens; test: Activation of 5-AMP-induced AMPKalpha in human skeletal muscle cells assessed as […] phosphorylation at 50 uM relative to control
In short: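 Primary human skeletal myoblasts from the rectus abdominis of a donor were differentiated into myotubes and treated in medium with 10% (v/v) FCS, 23.0 mM D-glucose and agent, with vehicle controls. Whole-cell lysates were Western blotted for total AMPKα and […]-AMPKα, with ECL detection and densitometry.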

[11] = test system: L6; test: Effect on [3H]2-deoxy-D-glucose uptake in rat L6 cells at 150 uM relative to control; type: functional, cell-based; conditions: TDE = time-dependent effect; in short: as §1
[12] = test system: L6; test: Effect on [3H]2-deoxy-D-glucose uptake in rat L6 cells at 50 uM relative to control; type: functional, cell-based; conditions: TDE = time-dependent effect; in short: as §1
[13] = Effect on [3H]2-deoxy-D-glucose uptake in human skeletal muscle cells at 50 uM relative to control; type: functional
[14] = test system: L6; test: Activation of 5-AMP-induced AMPKalpha in rat L6 cells assessed as […] phosphorylation at 50 uM relative to control; type: cell-based
In short: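 L6 myotubes preconditioned 24 h in αMEM with 2% FCS and 23.0 mM D-glucose, then given fresh medium with 10% (v/v) FCS, 23.0 mM D-glucose and test agent; controls received vehicle. Whole-cell lysates (Tris pH 7.5 with phosphatase and protease inhibitors) were blotted for AMPKα and […]-AMPKα, detected by ECL, and bands quantified by densitometry.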

[15] = test system: L6; test: Activation of 5-AMP-induced AMPKalpha in rat L6 cells assessed as […] phosphorylation at 50 uM relative to control in presence of compound C; type: cell-based
[16] = test system: L6; test: Effect on [3H]2-deoxy-D-glucose uptake in rat L6 cells at 400 uM relative to control; type: functional; in short: as §1
[17] = test system: L6; test: Effect on [3H]2-deoxy-D-glucose uptake in rat L6 cells at 1 mM relative to control; type: functional; in short: as §1

Structure (SMILES): CCO[C@H]1[C@@H](CO)O[C@@H](c2ccccc2)O[C@H]1C(SCC)SCC
MCC [1]: 0.6 mM
fold change (FC) [2]: 1.01

Activity [10]: Active
Structure (SMILES): CCSC(SCC)[C@@H]1O[C@H](c2ccccc2)O[C@H](CO)[C@@H]1OC
Activity [3]: inactive
Activity [4]: tde
Activity [5]: inactive
Activity [6]: Active
Activity [7]: Active
Activity [8]: inactive
Activity [9]: inactive
Activity [11]: tde
Activity [12]: tde
fold change (FC) [13]: 1.4
fold change (FC) [14]: 3.98
Activity [15]: 69.2%

Structure (SMILES): O[C@@H]1[C@@H](O)[C@H](ON2CCCCC2)OC[C@H]1O
fold change (FC) [16]: 0.94
MCC [1]: 1 mM

Structure (SMILES): O[C@@H]1[C@@H](O)[C@@H](OC2=CC=CCO2)OC[C@H]1O
fold change (FC) [17]: 0.99
MCC [1]: 5 mM
